Key:
[1] = Displacement of [3H]DTG from sigma2 receptor in rat liver membrane; type: cell membranes
Outline: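 Rat liver membrane homogenate (~300 μg protein) incubated 2 h at room temperature with ~5 nM [3H]DTG plus 1 μM (+)-pentazocine to mask σ1 sites. Haloperidol 10 μM defines nonspecific binding. Filtered and counted.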

[2] = biological target: T1, Vesicular acetylcholine transporter (Homo sapiens, UniProt Q16572); assay: Displacement of [3H]vesamicol from human vesicular acetylcholine transporter expressed in rat PC12 cells by liquid scintillation spectrometry; type: cell-based, PC-12
T1 sequence (Q16572 whole entry): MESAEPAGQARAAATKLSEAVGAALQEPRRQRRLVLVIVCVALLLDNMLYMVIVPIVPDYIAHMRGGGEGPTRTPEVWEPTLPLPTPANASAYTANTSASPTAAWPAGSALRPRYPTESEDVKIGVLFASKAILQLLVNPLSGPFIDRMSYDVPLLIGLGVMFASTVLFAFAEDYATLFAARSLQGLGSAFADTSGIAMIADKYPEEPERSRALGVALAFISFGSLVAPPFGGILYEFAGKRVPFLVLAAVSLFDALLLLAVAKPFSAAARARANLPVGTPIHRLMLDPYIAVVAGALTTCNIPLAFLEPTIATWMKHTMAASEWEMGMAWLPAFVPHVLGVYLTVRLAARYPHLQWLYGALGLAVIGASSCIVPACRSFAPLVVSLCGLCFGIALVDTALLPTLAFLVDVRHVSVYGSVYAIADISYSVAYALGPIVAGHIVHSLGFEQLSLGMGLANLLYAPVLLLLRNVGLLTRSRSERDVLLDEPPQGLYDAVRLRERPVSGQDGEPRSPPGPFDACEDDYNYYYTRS

[3] = Selectivity ratio of Ki for human vesicular acetylcholine transporter to Ki for sigma1 receptor in guinea pig brain membrane; type: cell membranes
[4] = biological target: Sigma non-opioid intracellular receptor 1 (Cavia porcellus, UniProt Q60492); assay: Displacement of [3H](+)-pentazocine from sigma1 receptor in guinea pig brain membrane by liquid scintillation counting; type: cell membranes
[5] = tested on: Brain; assay: Drug uptake in Sprague-Dawley rat brain at 25 to 35 uCi, iv after 5 mins postinjection by […]; type: ADME, organism-based; details: in vivo
Outline: (§1)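 Mature male Sprague-Dawley rats (250–400 g) under 2–3% isoflurane got 25–35 μCi tracer in 100–150 μL saline via tail vein. Groups of at least 4 were euthanized at 5 min, 30 min, 1 h or 2 h. Brain was dissected into regions, and tissues were weighed and gamma counted against an injectate standard. Values are %ID/g, mean ± SD.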

[6] = tested on: Brain; assay: Drug uptake in Sprague-Dawley rat brain at 25 to 35 uCi, iv after 30 mins postinjection by […]; type: ADME, organism-based; details: in vivo, 0.5 h; outline: as §1
[7] = tested on: Lung; assay: Drug uptake in Sprague-Dawley rat lung at 25 to 35 uCi, iv after 2 hrs postinjection by […]; type: ADME, organism-based; details: in vivo; outline: as §1
[8] = tested on: Bone; assay: Drug uptake in Sprague-Dawley rat bone at 25 to 35 uCi, iv after 2 hrs postinjection by […]; type: ADME, organism-based, Bone element; details: in vivo; outline: as §1
[9] = tested on: Lung; assay: Drug uptake in Sprague-Dawley rat lung at 25 to 35 uCi, iv after 30 mins postinjection by […]; type: ADME, organism-based; details: in vivo, 0.5 h; outline: as §1
[10] = tested on: Heart; assay: Drug uptake in Sprague-Dawley rat heart at 25 to 35 uCi, iv after 5 mins postinjection by […]; type: ADME, organism-based; details: in vivo; outline: as §1
[11] = tested on: Heart; assay: Drug uptake in Sprague-Dawley rat heart at 25 to 35 uCi, iv after 2 hrs postinjection by […]; type: ADME, organism-based; details: in vivo; outline: as §1
[12] = tested on: Liver; assay: Drug uptake in Sprague-Dawley rat liver at 25 to 35 uCi, iv after 2 hrs postinjection by […]; type: ADME, organism-based; details: in vivo; outline: as §1
[13] = tested on: Bone; assay: Drug uptake in Sprague-Dawley rat bone at 25 to 35 uCi, iv after 30 mins postinjection by […]; type: ADME, organism-based, Bone element; details: in vivo, 0.5 h; outline: as §1
[14] = tested on: Brain; assay: Drug uptake in Sprague-Dawley rat brain at 25 to 35 uCi, iv after 1 hr postinjection by […]; type: ADME, organism-based; details: in vivo; outline: as §1
[15] = tested on: Lung; assay: Drug uptake in Sprague-Dawley rat lung at 25 to 35 uCi, iv after 1 hr postinjection by […]; type: ADME, organism-based; details: in vivo; outline: as §1
[16] = tested on: Blood; assay: Drug uptake in Sprague-Dawley rat blood at 25 to 35 uCi, iv after 5 mins postinjection by […]; type: ADME, organism-based; details: in vivo; outline: as §1
[17] = tested on: Muscle tissue; assay: Drug uptake in Sprague-Dawley rat muscle at 25 to 35 uCi, iv after 30 mins postinjection by […]; type: ADME, organism-based; details: in vivo, 0.5 h; outline: as §1
[18] = tested on: Kidney; assay: Drug uptake in Sprague-Dawley rat kidney at 25 to 35 uCi, iv after 2 hrs postinjection by […]; type: ADME, organism-based; details: in vivo; outline: as §1
[19] = tested on: Kidney; assay: Drug uptake in Sprague-Dawley rat kidney at 25 to 35 uCi, iv after 1 hr postinjection by […]; type: ADME, organism-based; details: in vivo; outline: as §1
[20] = tested on: Lung; assay: Drug uptake in Sprague-Dawley rat lung at 25 to 35 uCi, iv after 5 mins postinjection by […]; type: ADME, organism-based; details: in vivo; outline: as §1
[21] = tested on: Brain; assay: Drug uptake in Sprague-Dawley rat brain at 25 to 35 uCi, iv after 2 hrs postinjection by […]; type: ADME, organism-based; details: in vivo; outline: as §1
[22] = tested on: Heart; assay: Drug uptake in Sprague-Dawley rat heart at 25 to 35 uCi, iv after 30 mins postinjection by […]; type: ADME, organism-based; details: in vivo, 0.5 h; outline: as §1
[23] = tested on: Bone; assay: Drug uptake in Sprague-Dawley rat bone at 25 to 35 uCi, iv after 5 mins postinjection by […]; type: ADME, organism-based, Bone element; details: in vivo; outline: as §1
[24] = tested on: Muscle tissue; assay: Drug uptake in Sprague-Dawley rat muscle at 25 to 35 uCi, iv after 5 mins postinjection by […]; type: ADME, organism-based; details: in vivo; outline: as §1
[25] = tested on: Liver; assay: Drug uptake in Sprague-Dawley rat liver at 25 to 35 uCi, iv after 30 mins postinjection by […]; type: ADME, organism-based; details: in vivo, 0.5 h; outline: as §1
[26] = tested on: Muscle tissue; assay: Drug uptake in Sprague-Dawley rat muscle at 25 to 35 uCi, iv after 1 hr postinjection by […]; type: ADME, organism-based; details: in vivo; outline: as §1
[27] = tested on: Bone; assay: Drug uptake in Sprague-Dawley rat bone at 25 to 35 uCi, iv after 1 hr postinjection by […]; type: ADME, organism-based, Bone element; details: in vivo; outline: as §1
[28] = Drug uptake in Sprague-Dawley rat fat at 25 to 35 uCi, iv after 1 hr postinjection by […]; type: ADME, organism-based, Adipose tissue; details: in vivo; outline: as §1
[29] = tested on: Kidney; assay: Drug uptake in Sprague-Dawley rat kidney at 25 to 35 uCi, iv after 30 mins postinjection by […]; type: ADME, organism-based; details: in vivo, 0.5 h; outline: as §1
[30] = tested on: Liver; assay: Drug uptake in Sprague-Dawley rat liver at 25 to 35 uCi, iv after 1 hr postinjection by […]; type: ADME, organism-based; details: in vivo; outline: as §1
[31] = tested on: Liver; assay: Drug uptake in Sprague-Dawley rat liver at 25 to 35 uCi, iv after 5 mins postinjection by […]; type: ADME, organism-based; details: in vivo; outline: as §1
[32] = tested on: Kidney; assay: Drug uptake in Sprague-Dawley rat kidney at 25 to 35 uCi, iv after 5 mins postinjection by […]; type: ADME, organism-based; details: in vivo; outline: as §1
[33] = tested on: Blood; assay: Drug uptake in Sprague-Dawley rat blood at 25 to 35 uCi, iv after 1 hr postinjection by […]; type: ADME, organism-based; details: in vivo; outline: as §1
[34] = tested on: Heart; assay: Drug uptake in Sprague-Dawley rat heart at 25 to 35 uCi, iv after 1 hr postinjection by […]; type: ADME, organism-based; details: in vivo; outline: as §1
[35] = tested on: Blood; assay: Drug uptake in Sprague-Dawley rat blood at 25 to 35 uCi, iv after 30 mins postinjection by […]; type: ADME, organism-based; details: in vivo, 0.5 h; outline: as §1
[36] = Drug uptake in Sprague-Dawley rat fat at 25 to 35 uCi, iv after 30 mins postinjection by […]; type: ADME, organism-based, Adipose tissue; details: in vivo, 0.5 h; outline: as §1
[37] = tested on: Muscle tissue; assay: Drug uptake in Sprague-Dawley rat muscle at 25 to 35 uCi, iv after 2 hrs postinjection by […]; type: ADME, organism-based; details: in vivo; outline: as §1
[38] = Drug uptake in Sprague-Dawley rat fat at 25 to 35 uCi, iv after 5 mins postinjection by […]; type: ADME, organism-based, Adipose tissue; details: in vivo; outline: as §1
[39] = Drug uptake in Sprague-Dawley rat fat at 25 to 35 uCi, iv after 2 hrs postinjection by […]; type: ADME, organism-based, Adipose tissue; details: in vivo; outline: as §1

Chain of Sigma non-opioid intracellular receptor 1 (Q60492 whole entry): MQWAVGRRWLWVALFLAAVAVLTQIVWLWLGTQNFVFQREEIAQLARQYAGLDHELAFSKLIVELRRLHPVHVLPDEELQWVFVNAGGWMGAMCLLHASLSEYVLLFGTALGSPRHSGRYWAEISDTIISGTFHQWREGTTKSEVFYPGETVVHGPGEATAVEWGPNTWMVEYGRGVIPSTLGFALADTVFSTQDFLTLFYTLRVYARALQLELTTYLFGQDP

O=C(c1ccccc1)C1CCN([C@@H]2Cc3ccccc3C[C@H]2O)CC1 (racemic)
Ki [1]: 0.32 µM
Ki [2]: 0.0043 µM
Ratio Ki [3]: 51
Ki [4]: 0.22 µM

O=C(c1ccc(F)cc1)C1CCN([C@@H]2Cc3ccccc3C[C@H]2O)CC1 (stereo in doubt; (-)-9e)
Ki [1]: 0.319 µM

O=C(c1ccc([18F])cc1)C1CCN([C@@H]2Cc3ccccc3C[C@H]2O)CC1 (racemic)
Drug uptake [5]: 0.606 % ID/g
Drug uptake [6]: 0.153 % ID/g
Drug uptake [7]: 0.223 % ID/g
Drug uptake [8]: 0.739 % ID/g
Drug uptake [9]: 0.553 % ID/g
Drug uptake [10]: 0.328 % ID/g
Drug uptake [11]: 0.056 % ID/g
Drug uptake [12]: 1.188 % ID/g
Drug uptake [13]: 0.445 % ID/g
Drug uptake [14]: 0.095 % ID/g
Drug uptake [15]: 0.346 % ID/g
Drug uptake [16]: 0.122 % ID/g
Drug uptake [17]: 0.071 % ID/g
Drug uptake [18]: 0.853 % ID/g
Drug uptake [19]: 0.99 % ID/g
Drug uptake [20]: 1.389 % ID/g
Drug uptake [21]: 0.059 % ID/g
Drug uptake [22]: 0.141 % ID/g
Drug uptake [23]: 0.307 % ID/g
Drug uptake [24]: 0.079 % ID/g
Drug uptake [25]: 1.504 % ID/g
Drug uptake [26]: 0.076 % ID/g
Drug uptake [27]: 0.623 % ID/g
Drug uptake [28]: 0.196 % ID/g
Drug uptake [29]: 1.042 % ID/g
Drug uptake [30]: 1.402 % ID/g
Drug uptake [31]: 1.939 % ID/g
Drug uptake [32]: 1.644 % ID/g
Drug uptake [33]: 0.043 % ID/g
Drug uptake [34]: 0.094 % ID/g
Drug uptake [35]: 0.071 % ID/g
Drug uptake [36]: 0.177 % ID/g
Drug uptake [37]: 0.047 % ID/g
Drug uptake [38]: 0.088 % ID/g
Drug uptake [39]: 0.173 % ID/g

O=C(c1ccc([N+](=O)[O-])cc1)C1CCN([C@@H]2Cc3ccccc3C[C@H]2O)CC1 (racemic)
Ki [2]: 0.00048 µM

O[C@@H]1CCCC[C@H]1N1CCC(c2ccccc2)CC1 [VESAMICOL]
Ki [1]: 0.0345 µM

O=C(c1ccc(Br)cc1)C1CCN([C@@H]2Cc3ccccc3C[C@H]2O)CC1 (racemic)
Ki [1]: 0.593 µM
Ki [2]: 0.00025 µM
Ratio Ki [3]: 1190
Ki [4]: 0.298 µM

NCC1(c2ccccc2)CCN([C@@H]2Cc3c(I)cccc3C[C@H]2O)CC1
Kd [2]: 0.003 µM

From ChEMBL document CHEMBL1140914, “Synthesis and in vitro and in vivo evaluation of 18F-labeled positron emission tomography (PET) ligands for imaging the vesicular acetylcholine transporter” (J Med Chem, 2009)
